LANA-H2B inh: blocks KSHV LANA binding to histone H2A/H2B; hit rate 0.6% among 320,000; cell-free LANA-H2A/H2B peptide, fluorescence polarization; Q9QR71; inhibition, % (no concentration beside the values); in the data active = inhibition mostly above about 10%, no sharp cut-off; inactive = mostly below about 6.7%
ZTA counter: blocks Epstein-Barr virus ZTA, an EBNA-1 counter-screen. hit rate 0.15% among 320,000. P03206. ZTA-DNA binding, fluorescence polarization. AID 2234. inhibition, % at 11 µM; in the data active = inhibition above about 33%
Target sequence (P03206 whole entry, looked up): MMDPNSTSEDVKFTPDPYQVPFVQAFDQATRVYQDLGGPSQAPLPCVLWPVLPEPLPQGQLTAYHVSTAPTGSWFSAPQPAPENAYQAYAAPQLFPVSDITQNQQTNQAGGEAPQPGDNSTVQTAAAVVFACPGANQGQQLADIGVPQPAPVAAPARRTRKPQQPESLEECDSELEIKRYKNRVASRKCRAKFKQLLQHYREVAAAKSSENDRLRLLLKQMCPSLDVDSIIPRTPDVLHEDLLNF
CSN deneddyl inh: inhibitors of human CSN-mediated cullin deneddylation; Purified CSN, SCF-Nedd8-OG deneddylation, fluorescence polarization; inhibition, % at 12.5 µM; hit rate 0.38% among 360,000; AID 651999;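 active = pattern-corrected inhibition above about 35%, with an unprinted fluorescence ratio check between 0.5 and 1.5, limit read from the data, passing the limit was not always enough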;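 note: 0% = enzyme with substrate and 100% = substrate without enzyme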
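Assay system: Purified human Csn5 enzyme expressed in HEK293T cells | Amount: Enzyme 0.24 nM | Measured by: Fluorescence polarization readout | Medium: Tris/NaCl/DTT buffer, pH 7.5 | Compound dosing: One concentration, 12.5 µM, 0.25% DMSO | Times: 90 min incubation of compound, enzyme and substrate at room temperature | Control set: no-enzyme wells high, enzyme-with-substrate wells low | Read-out: % inhibition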
EBNA-1 inh: blocks EBNA-1 binding to DNA; EBNA-1 DNA binding, fluorescence polarization; inhibition, % at 14.8 µM; hit rate 0.34% among 300,000; AID 1950; in the data active = inhibition above about 28%
A1 inh: inhibitors of the anti-apoptotic protein A1, read as caspase activation; caspase activation, % (test concentration not listed); hit rate 0.066% among 330,000; MEF A1-2A-BIM cells, Caspase-Glo 3/7 luminescence, 3 h; percent of clofoctol response, vehicle zero;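 active = over half of replicate activation scores above 10%, or exactly half above 10 with the replicate mean above 10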
HNF4A DNA FP: change in binding of human HNF4 alpha to DNA | P41235 | HNF4a-FITC DNA binding, fluorescence polarization, 1 h | activity change, % at 10 µM | hit rate 0.3% among 360,000; in the data active = activity change above about 30%, passing the limit was not always enough
Target sequence (P41235 whole entry, looked up): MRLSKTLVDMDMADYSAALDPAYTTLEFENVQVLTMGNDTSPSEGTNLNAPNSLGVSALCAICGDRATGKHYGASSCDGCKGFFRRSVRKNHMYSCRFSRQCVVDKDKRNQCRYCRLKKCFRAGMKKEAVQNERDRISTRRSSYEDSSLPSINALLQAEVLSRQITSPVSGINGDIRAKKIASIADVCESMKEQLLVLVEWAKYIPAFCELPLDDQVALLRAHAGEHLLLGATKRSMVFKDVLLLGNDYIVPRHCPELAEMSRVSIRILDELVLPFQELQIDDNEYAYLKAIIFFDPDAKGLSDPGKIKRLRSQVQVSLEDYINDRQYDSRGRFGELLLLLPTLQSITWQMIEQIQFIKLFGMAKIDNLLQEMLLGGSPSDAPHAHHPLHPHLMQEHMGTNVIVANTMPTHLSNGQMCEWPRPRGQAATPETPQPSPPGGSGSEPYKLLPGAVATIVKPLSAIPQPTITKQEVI
Numbers without * were called inactive; · = no result given; + = active, no number; ! = not confirmed by another sample. In the library only some 1.5% were active in any assay of this set; here they are far more common.

SMILES | LANA-H2B inh | ZTA counter | CSN deneddyl inh | EBNA-1 inh | A1 inh | HNF4A DNA FP
Oc1ccc2nnc3c(Br)cnn3c2c1 | 19.4* | 4.0 | -44.8 | -0.5 | -0.9 | -90.3
CCc1c(C)nc2cc(-c3ccc(Cl)cc3)[nH]n2c1=O | -1.5 | 3.5 | -2.7 | 8.5 | 0.2 | -0.8
CCOC(=O)C(=O)N(Nc1ccccc1C)c1ccccc1C | -2.3 | 6.5 | -0.1 | 13.1 | -0.7 | 0.2
COc1ccc(-c2cc(NC=O)c3ncc(-c4cnn(C)c4)n3c2)cc1 | · | · | 11.9 | · | · | 1.0
COc1cc(C)nc(-c2csc(C)n2)n1 | 20.3* | -13.5 | 0.7 | 1.6 | 1.7 | -11.9
COc1cccc(Oc2ccc(C(F)(F)F)cc2NC(=O)C2=COCCO2)c1 | -1.4 | -6.9 | -0.3 | -7.0 | -1.7 | 0.9
CCOc1ccccc1C(=O)NCc1ccc2c(c1)OCO2 | 3.0 | 11.8 | -8.6 | 9.9 | 0.4 | 0.8
COc1cc(/C=C2\SC(=Nc3cccnc3)NC2=O)cc(OC)c1OC | 27.1* | -23.2 | 11.8 | 3.6 | -0.7 | 8.1
CC1(C)Cc2c(cnn2-c2ccc(F)cc2)C(NC(=O)CCn2cncn2)C1 (stereo not drawn) | 5.0 | -6.9 | 4.2 | 6.4 | 1.8 | 2.9
COc1ccccc1-c1cc(C(F)(F)F)nc(S(=O)(=O)CCCC(=O)NC(C)C)n1 | 3.4 | 8.9 | 1.7 | 4.8 | 8.5* | 0.1
O=C(NC(=S)NCCCN1CCOCC1)c1ccc(Br)cc1 | 2.1 | -6.9 | -1.0 | -8.3 | -0.1 | 3.9
CN(C)C(=O)c1ccc(Oc2ccc(C(=O)N(C)C)cc2)cc1 | -2.6 | -1.2 | 3.4 | 9.1 | 0.9 | 36.9*
Cc1ccc(NC(=O)CC2OC(=O)c3ccccc32)cc1S(=O)(=O)N1CCCCCC1 (stereo not drawn) | 11.0* | -3.3 | 1.3 | · | 1.8 | 6.4
COC(=O)N/N=C/c1cc(N=Nc2ccccc2)ccc1O | 3.0 | -4.8 | 1.3 | -11.7 | -1.7 | 0.5
Cc1ccc(S(=O)(=O)/N=c2\ccc(Cl)cn2C(F)F)cc1 | 17.3* | -8.8 | 0.9 | -4.7 | 0.0 | -1.7
CC(=O)Nc1c2c3c(cccc3n(C)c1=O)C(=O)c1ccccc1-2 | 7.0 | 3.5 | -49.8 | 0.2 | 1.7 | -60.7
COc1ccc(CCNC(=O)C(=O)NCC2CCCO2)cc1OC (stereo not drawn) | 40.6* | -10.6 | 7.1 | -1.9 | 0.4 | -1.9
CS(=O)(=O)N(CCC#N)Cc1ccc(/C=C2\C(=O)Nc3ccccc32)o1 | 0.1 | 0.2 | -3.8 | 1.1 | -0.1 | 0.0
CC(C)c1cccc(-c2ccc3c(c2)S(=O)(=O)c2cccc(C(=O)NCc4ccco4)c2C3=O)c1 | 4.6 | · | 49.0* | · | 1.0 | -19.5
O=C(O)c1ccc(Cl)c(S(=O)(=O)Nc2cccc(C(=O)Nc3cccc(C(F)(F)F)c3)c2)c1 | 69.6* | -4.6 | -2.4 | 9.5 | -0.2 | -1.6
Cc1ccc([C@H]2C(C(=O)O)=CC[C@@H](c3ccc(C)cc3)N2S(=O)(=O)c2ccc(C)cc2)cc1 | + | · | 0.8 | · | -0.6 | -0.9
O=C(Cc1ccccc1[N+](=O)[O-])N1CCN(c2ccc(F)cc2)CC1 | -0.4 | 2.9 | -3.9 | 13.5 | -0.2 | -0.7
Nc1ccn([C@@H]2O[C@H](C(=O)N[C@H](CO)Cc3ccccc3)[C@@H](O)[C@H]2O)c(=O)n1 | · | · | 2.1 | · | · | -1.3
CC(C)(C)C(O)CN1CCCC1 (stereo not drawn) | -0.9 | 0.6 | -6.3 | 5.8 | -0.5 | 2.3
CC(=O)Oc1ccc(C(=O)Nn2cnnc2)cc1 | 18.5* | -8.4 | 2.0 | -5.2 | 0.9 | -1.0
SMILES | LANA-H2B inh | ZTA counter | CSN deneddyl inh | EBNA-1 inh | A1 inh | HNF4A DNA FP
CN(c1cccc(Cl)c1)S(=O)(=O)c1cccc(C(=O)NCc2ccncc2)c1 | 53.4* | -6.1 | -2.8 | · | -0.4 | 0.0
Cc1ccc(N2CC(C(=O)N3CCN(Cc4ccc5c(c4)OCO5)CC3)CC2=O)cc1 (stereo not drawn) | 52.2* | -9.4 | 3.1 | -5.1 | 0.5 | 1.5
O=[N+]([O-])c1ccc(C(=S)N2CCCC2)cc1 | + | -0.9 | -0.7 | -2.4 | -0.7 | -3.0
COc1cc(C(=O)N2CCC(NC(=O)C(Cc3ccc(C(C)C)cc3)NC(C)=O)CC2)cc(OC)c1OC (stereo not drawn) | 1.0 | -8.3 | 0.2 | -0.4 | 0.1 | 52.3*
COc1ccc(CNC(=O)CC2C[C@H](C(=O)N3CCOCC3)[C@@]3(CCC4CCCC4)c4[nH]c5ccccc5c4CCN3C2=O)cc1OC (stereo partly drawn) | 0.3 | · | -0.5 | · | -0.6 | 0.5
O=C(CCn1cccn1)Nc1ccc2c(c1)OCCO2 | 4.0 | -8.7 | -1.4 | 11.1 | 0.1 | 1.1
CC(C)CN(C(=O)COc1ccc([N+](=O)[O-])cc1)c1c(N)n(CC(C)C)c(=O)[nH]c1=O | 5.3 | 5.1 | -1.1 | · | 0.3 | 5.9
O=C(Nc1cccc(S(=O)(=O)N2CCCCCC2)c1)C1CC(=O)N(c2ccc3c(c2)OCCO3)C1 (stereo not drawn) | -3.2 | -9.5 | -3.1 | -5.1 | 1.5 | -1.2
C[C@H](NC(=O)C1CC(=O)N(c2ccc3c(c2)OCCO3)C1)C(=O)N1CCCCC1 (stereo partly drawn) | 15.7* | -34.2 | 3.2 | -8.0 | 1.4 | 5.6
CC1(c2nnnn2-c2ccc3c(c2)OCCO3)CCC(=O)N1CCCn1ccnc1 (stereo not drawn) | · | · | 102.3* | · | · | -0.7
CC(Sc1nnnn1C1CC1)C(=O)Nc1cccc(S(=O)(=O)N2CCOCC2)c1 (stereo not drawn) | · | · | -2.5 | · | · | -3.1
Cc1c(C(C)NC(=O)c2cc(COc3cccc4cnccc34)on2)cnn1C (stereo not drawn) | 24.7* | 11.7 | 2.2 | -0.3 | -0.4 | 7.0
OC[C@H]1O[C@@H](O[C@@H]2[C@@H](CO)O[C@@](O)(CO)[C@H]2O)[C@H](O)[C@@H](O)[C@H]1O | -0.8 | -3.4 | -3.3 | -0.2 | 0.3 | 0.9
Cc1ccc(NC(=O)Nc2ccc(F)cc2F)c(OC(F)F)c1 | 102.5* | -8.6 | 0.6 | 4.1 | 0.0 | 0.9
O=C(N/N=C1\C(=O)c2cccc3cccc1c23)c1ccc(O)cc1 | + | -6.2 | 3.2 | -1.3 | -0.8 | -3.0
COc1cccc(C(=O)OCC(=O)NCCCc2ccccc2)c1 | -3.2 | 4.2 | 4.1 | 5.8 | 1.8 | 3.0
COCCn1c(SCC(=O)Nc2cccnc2Cl)nc2cc(Cl)ccc2c1=O | 4.6 | 6.9 | 0.5 | · | -2.0 | 0.2
CC(C)N(CCn1c(SCC(=O)Nc2cccnc2Cl)nc2ccccc2c1=O)C(C)C | 9.9* | -5.3 | -0.1 | · | 1.6 | -0.7
COc1ccc(NC(=O)c2sc(=O)n(Cc3ccc4ccccc4c3)c2C)cc1OC | · | · | -8.2 | · | · | 0.5
COc1ccccc1/C=N/NC(=O)CC(=O)Nc1ccc(Cl)c(Cl)c1 | 0.6 | 1.1 | -3.1 | 6.3 | 0.4 | 44.4*
CCOC(=O)Cc1csc(NC(=O)c2csc(C)c2)n1 | -6.1 | 9.2 | 2.6 | 4.9 | 0.3 | -2.7
CN(c1ccccc1)S(=O)(=O)c1cccc(NC(=O)C2CC(=O)N(Cc3ccccc3)C2)c1 (stereo not drawn) | 2.7 | 13.2 | -1.9 | -0.1 | -0.1 | -2.5
COc1ccc(N2CCN(S(=O)(=O)CCNC(=O)C3CC3)CC2)cc1 | -7.2 | -4.2 | -4.7 | 0.6 | 0.2 | 3.3

Screening data as filed in PubChem BioAssay.
